We go through 17 molecules from ChEMBL document CHEMBL5252534, “Discovery of a Noncovalent, Mutant-Selective Epidermal Growth Factor Receptor Inhibitor” (J Med Chem, 2016).

Structures are written as SMILES. In brackets after ≈: the same amount, converted by molar mass.

The target of series [1] is T1, Epidermal growth factor receptor (Homo sapiens, UniProt P00533). Nature of the series: Inhibition of wild type human EGFR assessed as apparent inhibition constant using Fl-EEPLYWSFPAKKK-CONH2 as substrate preincubated for 30 mins followed by addition of substrate and measured after 30 mins by Morrison plot analysis. The note with it: read-out: Ki(app).
Target sequence in this assay (P00533 whole entry): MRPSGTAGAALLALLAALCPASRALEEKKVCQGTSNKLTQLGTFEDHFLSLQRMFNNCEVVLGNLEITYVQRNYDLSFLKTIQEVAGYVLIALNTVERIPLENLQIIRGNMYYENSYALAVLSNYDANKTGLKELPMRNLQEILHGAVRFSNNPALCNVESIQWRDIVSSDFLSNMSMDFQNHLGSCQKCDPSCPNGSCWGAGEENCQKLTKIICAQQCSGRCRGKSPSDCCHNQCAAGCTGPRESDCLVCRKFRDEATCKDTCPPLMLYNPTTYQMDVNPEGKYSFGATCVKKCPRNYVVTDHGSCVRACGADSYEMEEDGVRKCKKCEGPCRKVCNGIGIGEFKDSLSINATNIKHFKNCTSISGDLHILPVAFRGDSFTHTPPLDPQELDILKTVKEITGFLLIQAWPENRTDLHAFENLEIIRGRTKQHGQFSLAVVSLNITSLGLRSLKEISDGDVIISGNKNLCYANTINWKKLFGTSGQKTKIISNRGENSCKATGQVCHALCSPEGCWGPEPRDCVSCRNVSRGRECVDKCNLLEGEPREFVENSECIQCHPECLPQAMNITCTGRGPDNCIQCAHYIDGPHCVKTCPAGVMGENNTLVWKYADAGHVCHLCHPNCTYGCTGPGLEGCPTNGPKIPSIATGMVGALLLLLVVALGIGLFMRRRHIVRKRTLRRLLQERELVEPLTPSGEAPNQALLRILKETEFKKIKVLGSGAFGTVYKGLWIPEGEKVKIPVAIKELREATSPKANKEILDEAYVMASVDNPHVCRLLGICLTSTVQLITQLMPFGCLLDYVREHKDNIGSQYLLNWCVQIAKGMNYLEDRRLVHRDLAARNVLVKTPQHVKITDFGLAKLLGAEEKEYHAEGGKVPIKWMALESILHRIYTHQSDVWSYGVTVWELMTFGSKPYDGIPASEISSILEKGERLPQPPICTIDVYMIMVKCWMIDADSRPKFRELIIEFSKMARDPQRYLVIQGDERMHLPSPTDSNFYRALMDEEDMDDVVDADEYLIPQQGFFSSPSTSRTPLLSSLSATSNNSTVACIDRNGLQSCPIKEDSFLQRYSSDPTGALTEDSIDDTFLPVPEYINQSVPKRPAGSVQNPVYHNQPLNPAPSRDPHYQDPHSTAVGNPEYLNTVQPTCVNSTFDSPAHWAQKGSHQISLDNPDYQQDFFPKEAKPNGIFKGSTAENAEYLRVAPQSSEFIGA
Series [2] deals with Epidermal growth factor receptor (Homo sapiens, UniProt P00533, L858R). Briefly: Inhibition of human EGFR L858R mutant assessed as apparent inhibition constant using Fl-EEPLYWSFPAKKK-CONH2 peptide as substrate preincubated for 30 mins followed by addition of substrate and measured after 30 mins by Morrison plot analysis. As to conditions: read-out: Ki(app). Put shortly:
(§1)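 Biochemical kinase Ki determination; reported values are geometric means of at least two independent experiments.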

For series [3], the target named is T2, Epidermal growth factor receptor (Homo sapiens, UniProt P00533, 746-750DEL/T790M). Nature of the series: Inhibition of human EGFR T790M/del (746 to 750 residues) mutant assessed as apparent inhibition constant using Fl-EEPLYWSFPAKKK-CONH2 peptide as substrate preincubated for 30 mins followed by addition of substrate and measured after 30 mins by Morrison plot analysis. The note with it: read-out: Ki(app). Put shortly:
as §1

Series [4] has as its target T3, Epidermal growth factor receptor (Homo sapiens, UniProt P00533, L858R/T790M). Nature of the series: Inhibition of human EGFR T790M/L858R double mutant assessed as apparent inhibition constant using Fl-EEPLYWSFPAKKK-CONH2 as peptide substrate preincubated for 30 mins followed by addition of substrate and measured after 30 mins by Morrison plot analysis. As to conditions: read-out: Ki(app).

Series [5] can be described thus: Apparent permeability across apical to basolateral side in dog MDCK cells. The series is classed as ADME, cell-based, Canis lupus familiaris.
A short description of series [6]: Aqueous kinetic solubility of compound in PBS buffer at pH 7.4 at 100 uM incubated for 24 hrs by LC/CLND analysis. The series is classed as physicochemical. The note with it: read-out: Kinetic_solubility. Put shortly: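 Kinetic aqueous solubility measured at pH 7.4.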
For series [7], the target named is T4, Epidermal growth factor receptor (Homo sapiens, UniProt P00533, 746-750DEL). Briefly: Inhibition of human EGFR del (746 to 750) mutant assessed as apparent inhibition constant using Fl-EEPLYWSFPAKKK-CONH2 as substrate preincubated for 30 mins followed by addition of substrate and measured after 30 mins by Morrison plot analysis. The note with it: read-out: Ki(app). The method in brief:
as §1

Series [8] is described as follows: Clearance in human hepatocyte. The series is classed as ADME, cell-based. As to conditions: hepatocytes. The method in brief:
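Cryopreserved human hepatocytes used; intrinsic clearance converted to predicted hepatic clearance as (Q × Clint)/(Q + Clint) using liver blood flow Q.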

Series [9] addresses T4, Epidermal growth factor receptor. The series is classed as cell-based, PC-9.
For series [10], the target named is T3, Epidermal growth factor receptor. It counts as cell-based, NCI-H1975.
A short description of series [11]: Clearance in human liver microsomes. The series is classed as ADME, Microsome. The method in brief:
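Incubation with human liver microsomes; intrinsic clearance scaled to predicted hepatic clearance as Clhep = (Q × Clint)/(Q + Clint), where Q is liver blood flow.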

For series [12], the target named is T1, Epidermal growth factor receptor. Briefly: Inhibition of EGFR autophosphorylation in human NCI-H292 cells harboring harboring wild type EGFR preincubated for 60 mins followed by EGF stimulation and measured after 8 mins by SULFO-TAG based electrochemiluminescent assay. The series is classed as cell-based.
Target sequence in this assay (P00533 25-1210 limits assumed, stated change not applied): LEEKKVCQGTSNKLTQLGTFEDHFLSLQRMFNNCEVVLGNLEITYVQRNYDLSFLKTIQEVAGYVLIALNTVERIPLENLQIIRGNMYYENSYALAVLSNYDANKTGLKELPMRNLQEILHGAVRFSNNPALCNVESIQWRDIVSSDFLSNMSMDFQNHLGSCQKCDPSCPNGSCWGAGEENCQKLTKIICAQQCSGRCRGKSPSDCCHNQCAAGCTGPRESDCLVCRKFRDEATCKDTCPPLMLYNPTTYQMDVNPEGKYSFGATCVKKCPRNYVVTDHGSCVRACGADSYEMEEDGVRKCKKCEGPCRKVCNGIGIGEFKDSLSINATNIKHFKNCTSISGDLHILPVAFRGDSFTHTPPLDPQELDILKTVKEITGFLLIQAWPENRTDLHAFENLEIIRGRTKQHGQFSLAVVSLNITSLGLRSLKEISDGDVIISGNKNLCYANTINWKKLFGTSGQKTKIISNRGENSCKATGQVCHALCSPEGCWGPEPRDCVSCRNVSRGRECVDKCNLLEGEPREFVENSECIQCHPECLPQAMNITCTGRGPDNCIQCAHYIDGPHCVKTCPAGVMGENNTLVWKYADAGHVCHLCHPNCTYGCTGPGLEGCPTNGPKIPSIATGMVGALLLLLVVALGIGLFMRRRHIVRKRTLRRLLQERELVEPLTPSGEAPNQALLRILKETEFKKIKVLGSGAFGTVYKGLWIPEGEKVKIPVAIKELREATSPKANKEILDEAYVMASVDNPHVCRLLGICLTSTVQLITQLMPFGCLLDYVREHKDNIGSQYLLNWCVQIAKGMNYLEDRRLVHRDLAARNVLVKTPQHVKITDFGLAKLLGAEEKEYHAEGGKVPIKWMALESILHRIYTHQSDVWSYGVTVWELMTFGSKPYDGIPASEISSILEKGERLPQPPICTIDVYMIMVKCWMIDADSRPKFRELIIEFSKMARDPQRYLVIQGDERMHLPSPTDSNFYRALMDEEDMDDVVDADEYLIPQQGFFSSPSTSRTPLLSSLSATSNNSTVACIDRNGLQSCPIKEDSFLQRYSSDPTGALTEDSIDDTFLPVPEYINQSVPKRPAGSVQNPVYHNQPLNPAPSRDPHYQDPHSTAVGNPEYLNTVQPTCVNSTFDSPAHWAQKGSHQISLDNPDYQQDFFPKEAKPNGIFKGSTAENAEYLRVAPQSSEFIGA
In series [13] the target is T2, Epidermal growth factor receptor. It counts as cell-based, PC-9/ER1.

T3 sequence (P00533 25-1210 T790M/L858R limits assumed): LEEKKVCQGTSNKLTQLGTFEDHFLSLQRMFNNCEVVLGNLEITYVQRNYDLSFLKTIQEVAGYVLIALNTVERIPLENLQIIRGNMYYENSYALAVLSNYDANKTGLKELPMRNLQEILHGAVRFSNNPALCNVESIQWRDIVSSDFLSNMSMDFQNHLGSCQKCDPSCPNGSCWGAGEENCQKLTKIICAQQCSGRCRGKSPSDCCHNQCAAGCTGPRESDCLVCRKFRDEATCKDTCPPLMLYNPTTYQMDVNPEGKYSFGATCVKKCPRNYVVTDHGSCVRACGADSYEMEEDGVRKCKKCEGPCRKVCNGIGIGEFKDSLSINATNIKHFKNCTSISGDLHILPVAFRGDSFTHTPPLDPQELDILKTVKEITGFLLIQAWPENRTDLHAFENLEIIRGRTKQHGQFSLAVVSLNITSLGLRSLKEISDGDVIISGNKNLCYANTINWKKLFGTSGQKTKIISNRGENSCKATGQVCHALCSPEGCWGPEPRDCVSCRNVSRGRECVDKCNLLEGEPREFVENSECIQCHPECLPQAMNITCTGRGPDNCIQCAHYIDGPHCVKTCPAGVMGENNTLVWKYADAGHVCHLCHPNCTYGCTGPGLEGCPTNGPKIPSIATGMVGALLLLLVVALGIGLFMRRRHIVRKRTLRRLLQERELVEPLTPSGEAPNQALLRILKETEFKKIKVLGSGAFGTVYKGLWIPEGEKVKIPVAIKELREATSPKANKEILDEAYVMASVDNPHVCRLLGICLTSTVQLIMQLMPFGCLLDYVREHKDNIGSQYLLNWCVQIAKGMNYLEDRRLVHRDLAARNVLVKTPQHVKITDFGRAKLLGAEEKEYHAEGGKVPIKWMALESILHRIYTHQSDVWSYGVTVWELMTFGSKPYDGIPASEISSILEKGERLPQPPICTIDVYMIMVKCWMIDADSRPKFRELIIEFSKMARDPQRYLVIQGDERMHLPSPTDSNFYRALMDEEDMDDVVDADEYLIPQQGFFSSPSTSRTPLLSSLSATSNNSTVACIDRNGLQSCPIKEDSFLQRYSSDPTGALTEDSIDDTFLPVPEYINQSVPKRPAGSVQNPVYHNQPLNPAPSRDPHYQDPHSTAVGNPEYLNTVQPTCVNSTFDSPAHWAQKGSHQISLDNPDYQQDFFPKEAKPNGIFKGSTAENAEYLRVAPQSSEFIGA
Sequence of Epidermal growth factor receptor (Homo sapiens, UniProt P00533, L858R) (P00533 25-1210 L858R limits assumed): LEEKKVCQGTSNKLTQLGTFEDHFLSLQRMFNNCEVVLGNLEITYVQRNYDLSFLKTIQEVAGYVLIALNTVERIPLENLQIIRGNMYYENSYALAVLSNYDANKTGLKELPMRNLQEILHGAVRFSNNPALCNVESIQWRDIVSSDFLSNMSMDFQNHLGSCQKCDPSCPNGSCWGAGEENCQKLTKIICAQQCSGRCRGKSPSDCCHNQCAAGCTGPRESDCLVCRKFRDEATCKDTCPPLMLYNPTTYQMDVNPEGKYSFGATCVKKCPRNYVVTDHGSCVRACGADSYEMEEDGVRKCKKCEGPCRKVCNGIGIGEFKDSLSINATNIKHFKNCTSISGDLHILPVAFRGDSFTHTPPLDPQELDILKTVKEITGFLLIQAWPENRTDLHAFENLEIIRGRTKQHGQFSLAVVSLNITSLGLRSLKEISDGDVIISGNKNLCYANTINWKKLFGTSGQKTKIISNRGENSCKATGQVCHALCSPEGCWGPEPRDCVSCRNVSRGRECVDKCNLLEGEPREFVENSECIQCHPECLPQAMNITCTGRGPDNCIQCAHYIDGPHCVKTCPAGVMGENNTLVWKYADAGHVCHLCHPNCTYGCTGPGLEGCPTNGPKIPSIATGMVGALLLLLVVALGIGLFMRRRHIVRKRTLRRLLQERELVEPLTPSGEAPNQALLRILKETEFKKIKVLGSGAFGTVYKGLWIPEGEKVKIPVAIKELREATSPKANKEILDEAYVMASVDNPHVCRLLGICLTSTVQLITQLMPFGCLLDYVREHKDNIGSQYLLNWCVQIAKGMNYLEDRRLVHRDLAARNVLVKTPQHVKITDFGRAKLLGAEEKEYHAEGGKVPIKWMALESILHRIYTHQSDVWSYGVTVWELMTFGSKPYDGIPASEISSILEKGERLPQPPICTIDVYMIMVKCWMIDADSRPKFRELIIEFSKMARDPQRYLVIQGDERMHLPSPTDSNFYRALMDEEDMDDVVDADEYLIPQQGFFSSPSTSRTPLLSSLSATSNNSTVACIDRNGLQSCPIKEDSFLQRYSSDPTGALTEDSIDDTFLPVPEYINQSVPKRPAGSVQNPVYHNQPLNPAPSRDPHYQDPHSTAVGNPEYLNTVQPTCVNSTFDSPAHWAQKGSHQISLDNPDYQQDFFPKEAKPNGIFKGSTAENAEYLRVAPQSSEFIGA

By Papp A→B is commonly meant how fast a substance crosses the layer from the apical side. For `CC(C)n1cc(C(N)=O)c2cnc(Nc3ccnc(-c4cnn(S(=O)(=O)C5CC5)c4)n3)cc21`, the Ki in series [1] was found to be 7.8 nM; in [2] it was 4.1 nM; in [3], 0.35 nM; in series [4], 1.1 nM; in [7], 1.2 nM. Besides, the Papp A→B in [5] stood at 4.5 ×10⁻⁶ cm/s. The solubility kinetic at 24 h, 100 µM in [6] was below 1 µM.
Consider `COC1CCN(c2nccc(Nc3cc4c(cn3)c(C(N)=O)cn4C(C)C)n2)CC1`, for which the Ki turned out to be 167 nM in [1]; 363 nM in [2]; 27 nM in [3]; 5.3 nM in series [4]; 323 nM in series [7]. Moreover, the Papp A→B in series [5] stood at 26 ×10⁻⁶ cm/s. Also, in series [6], the solubility kinetic at 24 h, 100 µM stood at 3 µM (≈ 1.23 µg/mL).
As for `Cc1nc2cnc(Nc3ccnc(-c4cnn(CC5CC5)c4)n3)cc2n1C(C)C`, the Ki came to 1200 nM in series [1] and 34 nM in series [4].
As to `COC1CCN(c2nccc(Nc3cc4c(cn3)c(C(N)=O)nn4C(C)C)n2)CC1`, in series [1], the Ki is above 100 nM.
Broadly, the IC50 is the concentration at which inhibition is half-maximal. For `CC(C)n1nc(N)c2cnc(Nc3ccnc(-c4cnn(S(=O)(=O)C5CC5)c4)n3)cc21`, the results for the Ki in series [1] and in series [4] were 8.2 nM and 0.79 nM, respectively. Further, the CLhep predicted was 8.4 mL/min/kg in series [8] and 13 mL/min/kg in series [11]. Moreover, the IC50 in series [9] stood at 80 nM; in series [10], 64 nM; in series [12], 3900 nM; in series [13], 14 nM. Moreover, in series [5], the Papp A→B came to 16 ×10⁻⁶ cm/s. Further, in series [6], the solubility kinetic at 24 h, 100 µM was determined as 2 µM (≈ 0.879 µg/mL).
For `CC(C)n1nc(N2CCOCC2)c2cnc(Nc3ccnc(-c4cnn(S(=O)(=O)C5CC5)c4)n3)cc21`, the figures for the Ki in series [1] and in series [4] were 10 nM and 2.1 nM, respectively. The CLhep predicted in series [8] was 6.7 mL/min/kg; in series [11], 9.3 mL/min/kg. The IC50 in [9] came to 76 nM; in series [10], 74 nM; in [12] it was 850 nM; in series [13] it was 19 nM. Also, the Papp A→B in series [5] was determined as 12 ×10⁻⁶ cm/s. Further, the solubility kinetic at 24 h, 100 µM in [6] was found to be 1 µM (≈ 0.51 µg/mL).
With `CC(C)n1cc(C(=O)NC2CCOCC2)c2cnc(Nc3ccnc(-c4cnn(S(=O)(=O)C5CC5)c4)n3)cc21`, the Ki in [1] worked out at 3.4 nM; in series [2], 3.8 nM; in [3] it was 1.6 nM; in series [4] it was 1.2 nM; in series [7], 1.4 nM. The Papp A→B in series [5] came out at 4.6 ×10⁻⁶ cm/s. Also, the solubility kinetic at 24 h, 100 µM in series [6] turned out to be 11 µM (≈ 6.06 µg/mL).
For `CC(C)n1nc(N2CC(C(C)(C)O)C2)c2cnc(Nc3ccnc(-c4cnn(S(=O)(=O)C5CC5)c4)n3)cc21`, the Ki in series [1] was 7 nM; in series [4] it was below 0.6 nM. In addition, the CLhep predicted was 7.1 mL/min/kg in series [8] and 8.9 mL/min/kg in [11]. The IC50 in series [9] came to 130 nM; in series [10], 32 nM; in [12] it was 210 nM; in series [13], 10 nM. Moreover, in series [5], the Papp A→B amounted to 20 ×10⁻⁶ cm/s. Further, in [6], the solubility kinetic at 24 h, 100 µM is below 1 µM.
Consider `CC[C@@H](C)n1nc(N2CC(C(C)(C)O)C2)c2cnc(Nc3ccnc(-c4cnn(S(=O)(=O)C5CC5)c4)n3)cc21`, for which the CLhep predicted in series [8] is 7.8 mL/min/kg; in series [11], 9.9 mL/min/kg. Further, the IC50 in series [9] stood at 57 nM; in series [10], 40 nM; in series [12], 580 nM; in series [13], 15 nM. The apical-to-basolateral permeability (Papp A→B) in series [5] turned out to be 19 ×10⁻⁶ cm/s. Also, in series [6], the solubility kinetic at 24 h, 100 µM is 2 µM (≈ 1.1 µg/mL).
Turning to `Cc1nc2cnc(Nc3ccnc(-c4cnn(S(C)(=O)=O)c4)n3)cc2n1C(C)C`, the Ki in [1] is 324 nM; in [2], 126 nM; in series [3], 3.5 nM; in [7] it was 38 nM.
In the case of `Cc1nc2cnc(Nc3ccnc(-c4cnn(S(=O)(=O)C5CC5)c4)n3)cc2n1C(C)C`, the Ki in [1] turned out to be 55 nM; in series [2] it was 43 nM; in series [3], 1.8 nM; in series [7], 12 nM. Further, the CLhep predicted in [8] was 4 mL/min/kg; in [11], 7.7 mL/min/kg. Besides, the apparent permeability from apical to basolateral (Papp A→B) in series [5] came to 21 ×10⁻⁶ cm/s.
In the case of `CO[C@H]1CCN(c2nccc(Nc3cc4c(cn3)nc(C)n4C(C)C)n2)C[C@H]1F`, the Ki worked out at 896 nM in [1]; 608 nM in [2]; 41 nM in series [3]; 3.6 nM in series [4]; 1800 nM in series [7].
Take `CC(C)n1nc(N2CC(CO)C2)c2cnc(Nc3ccnc(-c4cnn(S(=O)(=O)C5CC5)c4)n3)cc21`: the values for the Ki in series [1] and in series [4] were 2 nM and below 0.6 nM, respectively. Besides, the CLhep predicted in [8] is 13 mL/min/kg; in series [11] it was 10 mL/min/kg. For the same molecule, the IC50 in [9] was found to be 28 nM; in series [10] it was 19 nM; in [12] it was 96 nM; in series [13], 8.1 nM. Moreover, the Papp A→B in [5] worked out at 8.1 ×10⁻⁶ cm/s. Further, the solubility kinetic at 24 h, 100 µM in series [6] is 3 µM (≈ 1.53 µg/mL).
In the case of `CC(C)n1nc(N2CCC(O)CC2)c2cnc(Nc3ccnc(-c4cnn(S(=O)(=O)C5CC5)c4)n3)cc21`, the values for the CLhep predicted in series [8] and in [11] were 7.7 mL/min/kg and 7 mL/min/kg, respectively. The Papp A→B in series [5] is 12 ×10⁻⁶ cm/s. Also, the solubility kinetic at 24 h, 100 µM in series [6] came to 1 µM (≈ 0.524 µg/mL).
With `CC(C)c1nn(C(C)C)c2cc(Nc3ccnc(-c4cnn(S(=O)(=O)C5CC5)c4)n3)ncc12`, the Ki in series [1] is below 531 nM. Besides, the values for the CLhep predicted in series [8] and in series [11] were 15 mL/min/kg and 8.5 mL/min/kg, respectively. Moreover, the IC50 in [9] is 3000 nM; in series [10], 2400 nM; in [12], above 10000 nM; in series [13] it was 910 nM. Besides, the Papp A→B in [5] worked out at 3.9 ×10⁻⁶ cm/s. Also, the solubility kinetic at 24 h, 100 µM in series [6] is below 1 µM.
Consider `Cc1nc2cnc(Nc3ccnc(N4CC[C@H](O)[C@H](F)C4)n3)cc2n1C(C)C` (racemic), for which the CLhep predicted in [8] was 9 mL/min/kg; in series [11], 5.2 mL/min/kg. Also, the Ki in [2] was determined as 1100 nM; in [3], 43 nM; in [7], 1300 nM. For the same molecule, the Papp A→B in [5] came out at 19 ×10⁻⁶ cm/s.
Turning to `CC(C)n1cc(C(=O)NC2COC2)c2cnc(Nc3ccnc(-c4cnn(S(=O)(=O)C5CC5)c4)n3)cc21`, the Ki in [1] was 4.6 nM; in series [2] it was 6.4 nM; in [3], 2 nM; in [4] it was 1.1 nM; in series [7], 2 nM. For the same molecule, the Papp A→B in series [5] amounted to 2.3 ×10⁻⁶ cm/s. In series [6], the solubility kinetic at 24 h, 100 µM was 7 µM (≈ 3.66 µg/mL).
